Source: the EternaBench riboswitch data

Test system: MS2 coat protein
Assay: apparent Kd, MS2 coat protein; higher = weaker binding; RNA-MaP array; FMN 200 µM where present
Method in brief: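 Green signal from SNAP-549-labelled MS2 coat protein was normalised to red-channel RNA signal and to the median Fmax of control clusters. The protein was titrated from 0.7 or 1.5 nM, doubling to 3 µM, without and then with constant ligand, over designs transcribed by stalled E. coli RNA polymerase on Illumina sequencing-chip clusters, in 100 mM Tris-HCl pH 7.5, 80 mM KCl, 4 mM MgCl2, BSA, DTT, yeast tRNA and Tween-20. The apparent Kd is the median of filtered per-cluster binding-curve fits.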

[1] = designed as: OFF switch for flavin mononucleotide, no ligand
[2] = ligand present: flavin mononucleotide, designed as: OFF switch for flavin mononucleotide
[3] = designed as: ON switch for flavin mononucleotide, no ligand
[4] = ligand present: flavin mononucleotide, designed as: ON switch for flavin mononucleotide

| Sequence | apparent Kd [1] [nM] | apparent Kd [2] [nM] | apparent Kd [3] [nM] | apparent Kd [4] [nM] |
| --- | --- | --- | --- | --- |
| UGAUAGCACAGAGGAUAUGCGUAGUGUUAUCUCUACAUGAGGAUCACCCAUGUAGAAGGCUGUGCUAUCUAAGUCGGAAACGAC | 5.95 | 9.9 | – | – |
| AACCAUGUCCGAGGAUAUCUGGAAACAUUUCCAAGAGAAGGCGGACAUGAGGAUCACCCAUGUCUCUCCUCAUCAAAUCCAAGU | 12.4 | 94.6 | – | – |
| UGGUGAAGUGUAGGAUAUGGAGGUGGGUUUUGGCCAGAAGGACAUGAGGAUCACCCAUGUGGUAGAGGGUUGGCGGUGGCCCGU | 16 | 13.7 | – | – |
| GUGGCACAUGAGGAUCACCCAUGUCAGGAUAUCGCGUGGUUUUUUUCGGCCGCGCGCGCGAGAAGGGACGUCUU | 31.1 | 29.1 | – | – |
| GCGGUCAACGUAGGAUAUCUUCAGCCACAGCGCAUUGCUGUACAUGAGGAUCACCCAUGUCCUGGAGAGAAGGACGGACGGCAG | – | – | 123 | 34.2 |
| AACCUAGUCAUAGGAUAUACAGGCAAAGCCAAAGUAGAAGGAUGACACAUGAGGAUCACCCAUGUGGUCCUUGAACAAAAUAAC | 27 | 196 | – | – |
| CAGUACUGAGGAUAUACAUGAGGAUCACCCAUGUGUUGCAGCUAGGAAACUAGCAAAAGUAGAAGGCAGUACUG | 10.7 | 21 | – | – |
| UAAACACCCUCAUGUACCUGAGGACAUGAGGAUCACCCAUGUAAGGAUAUAGCCAUUAAAUCUAACUAGAAGGUAUAGGAAAUC | 865 | 529 | – | – |
| GCAUGCAUAGCGAUAUGAUCGAGAGAUCAUGUCGCUAAAUUUAGAAGGACAUGAGGAUCACCCAUGUAGGAUAUGGGAGCAUGG | – | – | 76 | 12.7 |
| AGUAUGCGGCAGGAUAUCCAUCCGCGAAAAGGUGGAGAAGGGCUGACAUGAGGAUCACCCAUGUGCGUCUUGUA | 29.7 | 31 | – | – |
| AAAUUGGUAGAGGAUAUCGCACAGGAUUUACUGCGAGAAGGCUGCACAUGAGGAUCACCCAUGUUUUGUUGCGA | 15.2 | 18.1 | – | – |
| AAUUAGGUCACAGGAUAUACAUCAUCCAUAGCUGUAGAAGGGUGUCAAAAUAAUAUCUGACAUGAGGAUCACCCAUGUUUCCAC | – | – | 25 | 14.5 |
| AAAAAACAUGAGGAUCACCCAUGUGAGGAUAUGAUGAAAGAUUGAAAAAGGUUGAAAGUCAGAAGGUAUGUGAA | 56.9 | 59.7 | – | – |
| AAAAAGCGAGGAUAUACAUGAGGAUCACCCAUGUCAAACGGUAAGACCGCAGGAAACAGUAGAAGGCGCAAAAA | 64.3 | 89.6 | – | – |
| AUAUACAUUCGAGGAUAUCGUUAAAAUGUUAUGCGAGAAGGCGAGUCAUGAUUUAUUAUUUAGGACAUGAGGAUCACCCAUGUA | – | – | 40.2 | 33.1 |
| UCCCGGUAAGAAGGAUAUACAUGAGGAUCACCCAUGUAUUAAACAUAUACUGGCCGUGGCCUUGUGUAGAAGGUCUGUCGGUCA | 6.75 | 5.97 | – | – |
| ACAUGAGGAUCACCCAUGUGGAGUGAAGAAGGUGGUUACUUAUGACUCUCCCAUGUACAUAGGACUGAGGAUAUUCUAAUAAUU | – | – | 88.5 | 81.7 |
| AUGAUUAUACAAGGAUAUCAAUUGUAUACAAGUCUUACAUGAGGAUCACCCAUGUUAAAUUUUUUUGAGAAGGUGUGUUGUCAG | – | – | 35.6 | 30.6 |
| GUGAGGUCAGGAUAUGCAUGGCGGGACUUGCGUCGUGGCGUGGAGAAGGGACAUGAGGAUCACCCAUGUGGAGA | 73 | 63.1 | – | – |
| AGUGCGUAUGUGAGGAUAUGCUGGUCCUUGGAUCAGCAGAAGGCACAUGAGGAUCACCCAUGUGGUGUCGUACC | 209 | 36.4 | – | – |
| GACAAGGGAGGAUAUGCACAAGGGAUAUCUGACAUGCCGUUACAUGAGGAUCACCCAUGUAGAAGGCCCGAAUA | 13.7 | 35.3 | – | – |
| GUGGCUAGUGCAGGAUAUCGGCGCGUGUAGUGUCGAGAAGGGCACAUGAGGAUCACCCAUGUGAUCAAUCACUGCUAAGGCCGC | 5.12 | 5.38 | – | – |
| AAAAACGGAGGAUAUACAAAUUAAGGAAGAAAACACGAAAAACAUGAGGAUCACCCAUGUAGAAGGCCGGAAAA | 22.6 | 28.2 | – | – |
| CUCGUGUUAGGAUAUGGAUAGCCGUUUGACGAGCGAGGGCACUAGAAGGAACAUGAGGAUCACCCAUGUAAAAA | 21.3 | 21.1 | – | – |

| Sequence | apparent Kd [1] [nM] | apparent Kd [2] [nM] | apparent Kd [3] [nM] | apparent Kd [4] [nM] |
| --- | --- | --- | --- | --- |
| UUCGUGCAGCUUUGCUGUACGCGUACAUGAGGAUCACCCAUGUAGGAUAUGGUACGCUUUGCGUGCUAGAAGGAUAUGGAGAGC | 15.7 | 16.3 | – | – |
| AUCAGCUCGUCAGGAUAUACGUCACUGCGUCAGCAGUGUGGUAAGAUCACAUGAGGAUCACCCAUGUAGAAGGCACGAGCUGAU | 8.44 | 9.04 | – | – |
| CUCUCGCGAGGAUAUGAUUUAAGUAACAUGAGGAUCACCCAUGUUUUUCCGUUGUUAUGUUCAGAAGGCGCGUGAU | 44.2 | 84.3 | – | – |
| UUACUCAUGUAAGGAUAUGUAGCCGUUUCGGCUGCAGAAGGUACUAUAAUACAUGAGGAUCACCCAUGUCUUUUUAAUUUAGAC | – | – | 69.3 | 39.8 |
| GUCCUCAGCGAGGAUAUCGGGCGGGUUUUUGUUUGAGAAGGCGUGACAUGAGGAUCACCCAUGUGGCGCGUGGG | 51.2 | 82.3 | – | – |
| GAAAACGGAGAGGAUAUUUGAGAUCAAAGCUCCAAAGAAGGCUCCACAUGAGGAUCACCCAUGUGGUCUUCAAA | 13.5 | 111 | – | – |
| UGAUCUAUGUAGAAGGCCCAUAUCUAUAUUUAGGGAGGAUAUACAUGAGGAUCACCCAUGUAUAGAGCGAGUGGACUCGUCACC | 18.1 | 47.3 | – | – |
| GUAGCUAUUAAAGGAUAUUCAUACCGGAGACGGACAUGAGGAUCACCCAUGUGGCGAAAGCCUUGGGAGAAGGUUAUUAGCUAC | – | – | 452 | 17.7 |
| AAGGACUGAGGAUAUGCGCGGGCAAGAUCCUCAAUCCCAAAACAUGAGGAUCACCCAUGUAGAAGGCAGAAAUA | 25.8 | 22.6 | – | – |
| GGACGACACAUGAACAUGAGGAUCACCCAUGUAAAUUCUCAUGAGGAUAUGGAUCCUAAUUGGAUCCAGAAGGCGUGGUCGUCC | – | – | 961 | 507 |
| UUUACGUGAGGAUAUGCGAAUAGAACGUAAGACAUACAGACGCAGAAGGCACAUGAGGAUCACCCAUGUGAACC | 20.5 | 41.4 | – | – |
| UAGUAUAAGGGCAUUAAACAUGAGGAUCACCCAUGUACGAUAGAGGAUAUGCAUUUCAGUUUAGAGUAGAAGGUUAGAGAAUUG | 39.5 | 41.6 | – | – |
| GCUAUUACAGGAUAUCGUUGUUAUAACAUGAGGAUCACCCAUGUUCGGCUCGUGAUCCAGCGAGAAGGGUGGACGC | 71.7 | 73 | – | – |
| ACAUAAAUUCGAGGAUAUCGGUGAUAAAGAAGACGAGAAGGCGAUUUAAGAUAUAUGGUUAAAGACAUGAGGAUCACCCAUGUA | – | – | 32.1 | 29.7 |
| AGCUGGUGACAGCAAGAAACUUCACAUGAGGAUCACCCAUGUAGAAGGCUGUACGGUUACCGUACAGAGGAUAUACAUUGAAGA | 5.59 | 8.63 | – | – |
| GUUUUCGCAGGAUAUUAGAGUUUUUACAUGAGGAUCACCCAUGUUAAUUGGGUUAAUGUCUAAGAAGGGCGAUGUA | 67.6 | 101 | – | – |
| GUGUACCGAGGAUAUGCUGGAAUCUAGCGAAGCUAGGUUCCACAUGAGGAUCACCCAUGUAGAAGGUGGUACAC | 79.9 | 25.7 | – | – |
| ACCUUACAUGAGGAUCACCCAUGUUAGGAUAUCUCGCUUUCGCUGUCACAGCGCAAGCAGAGAAGGGACACGGG | 33.9 | 64.5 | – | – |
| AUUUAGUCAGGAUAUACAUGAGGAUCACCCAUGUAAACUUUUAGUUUAAUUUGAAUGUGUAGAAGGGACAUUUU | 28.8 | 29.8 | – | – |
| AACUCGUCAGGAUAUGCAUGCAGUUGCUGCAUUUCGCCGUUGCAGAAGGGACAUGAGGAUCACCCAUGUAGGUC | 42.4 | 37.2 | – | – |
| GCCUUAUCGGUCAGGAUAUACACCCGUCAGUUGUUGUAGAAGGGACAUGAGGAUCACCCAUGUACAUUACAUUG | 21.8 | 45.5 | – | – |
| UGAAAUCAUGUAGGAUAUGCAUGGCGAAGCUACGCAGAAGGACAUGAGGAUCACCCAUGUUAUAGCUACCCAGUUCGGUGGCAA | 141 | 118 | – | – |
| ACAGAGCCUGACAUGAGGAUCACCCAUGUUAGAUUGUUAUGUCAGGAUAUUGUCUAGCAACUAGACAAGAAGGGAUGCUCUGUG | – | – | 392 | 29.8 |
| AUGCCUAAUGAGAAGGUGUAUAUAAAUUAUAUACAAGGAUAUCGGUCAAGCAUGAAAACAUGAGGAUCACCCAUGUUAAGGCAU | – | – | 7.57 | 6.36 |
